Measured values reported in ChEMBL document CHEMBL1141756, “3-Nitropropionic acid (3-NPA), a potent antimycobacterial agent from endophytic fungi: is 3-NPA in some plants produced by endophytes?” (J Nat Prod, 2005).
Values after ≈ are worked out from the molar mass of the structure shown. Where a name gives a salt, the structure may show the parent alone. Active and inactive are the calls of the source. The calls are words filed in the database; no cut-off is given here.

How the values were obtained:
[1] = test system: Mycobacterium tuberculosis; test: Antimycobacterial activity against Mycobacterium tuberculosis H37Ra by microplate alamar blue assay; assay type: functional
In short: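 MABA against M. tuberculosis H37Ra grown in Middlebrook 7H9 broth; MIC read. Isoniazid and kanamycin sulfate run as reference drugs in the same experiment as samples.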

NCI-H187 [2] = test: Cytotoxicity against human NCI-H187 cells; assay type: functional, cell-based
In short: (§1)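 Colorimetric cytotoxicity method (Skehan) on Vero, KB, NCI-H187 (small-cell lung cancer) and BC (breast cancer) cells; IC50 derived; ellipticine as reference compound.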

[3] = Cytotoxicity against human BC cells; assay type: functional, cell-based; in short: as §1
KB [4] = test: Cytotoxicity against human KB cells; assay type: functional, cell-based; in short: as §1
Vero [5] = test: Cytotoxicity against african green monkey Vero cells; assay type: functional, cell-based; conditions: Chlorocebus sabaeus; in short: as §1
NCI-H187 [6] = test: Cytotoxicity against human NCI-H187 cells at 167.9 uM; assay type: functional, cell-based
In short: (§2)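 BC, KB and NCI-H187 cells tested at 167.9 µM using the Skehan colorimetric cytotoxicity method; ellipticine reference.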

BC = test: Cytotoxicity against human BC cells at 167.9 uM; assay type: functional, cell-based; in short: as §2
KB [7] = test: Cytotoxicity against human KB cells at 167.9 uM; assay type: functional, cell-based; in short: as §2
Vero [8] = test: Cytotoxicity against african green monkey Vero cells at 419.8 uM; assay type: functional, cell-based; conditions: Chlorocebus sabaeus
In short: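 Vero cells tested at 419.8 µM using the Skehan colorimetric cytotoxicity method; ellipticine reference.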

For `NC[C@H]1O[C@H](O[C@H]2[C@H](O)[C@@H](O[C@H]3O[C@H](CO)[C@@H](O)[C@H](N)[C@H]3O)[C@H](N)C[C@@H]2N)[C@H](O)[C@@H](O)[C@@H]1O` [KANAMYCIN SULFATE], the MIC [1] was 3.4 µM.

In the case of `Cc1c2ccncc2c(C)c2c1[nH]c1ccccc12` [ELLIPTECINE], the IC50 (NCI-H187 [2]) is reported as 800 nM, the IC50 [3] is reported as 800 nM and the IC50 (KB [4]) is reported as 800 nM. For the same compound, the IC50 (Vero [5]) was 800 nM.

For `O=C(O)CC[N+](=O)[O-]`, the MIC [1] was 3.3 µM (≈ 0.393 µg/mL), the Activity (NCI-H187 [6]) was “inactive” and the Activity (BC) was “inactive”. The Activity (KB [7]) was “inactive” and the Activity (Vero [8]) was “inactive”.

In the case of `NNC(=O)c1ccncc1` [ISONIAZID], the MIC [1] is reported as 0.29 µM (≈ 0.0398 µg/mL).
